Values belong to the molecule of their own block, whether it stands above or below them.
Assays:
[1] = DPPH radical scavenging assay
Outline: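 The test extract (6.25–400 ug/mL) is mixed 1:1 with 0.06 mM DPPH in absolute ethanol and incubated 30 min in the dark. Absorbance is read at 517 nm and corrected with a DPPH-free sample background. BHT is the standard. % inhibition = (Acontrol − Asample)/Acontrol × 100. IC50 comes from dose-response curves; three independent experiments, mean ± SD.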

[2] = Ferric reducing antioxidant power; settings: mean ± S.D. of three measurements
Outline: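 FRAP reagent is acetate buffer (300 mM, pH 3.6), TPTZ (10 mM in 40 mM HCl) and FeCl3·6H2O (20 mM) at 10:1:1, prewarmed 10 min at 37 °C. The test extract reacts with the reagent for 30 min at 37 °C, and Fe(II)-TPTZ is read at 593 nm. Values come from a ferrous sulfate calibration curve, as FeSO4 equivalents per g extract. Ascorbic acid is the reference; three independent experiments, mean ± SD.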

[3] = biological target: T1, hyaluronidase (Bos taurus, UniProt Q2YDK3); test: Hyaluronidase enzyme inhibitory assay; type: biochemical; settings: concentration range 25–250 µg/mL
T1 sequence (Q2YDK3 36-553): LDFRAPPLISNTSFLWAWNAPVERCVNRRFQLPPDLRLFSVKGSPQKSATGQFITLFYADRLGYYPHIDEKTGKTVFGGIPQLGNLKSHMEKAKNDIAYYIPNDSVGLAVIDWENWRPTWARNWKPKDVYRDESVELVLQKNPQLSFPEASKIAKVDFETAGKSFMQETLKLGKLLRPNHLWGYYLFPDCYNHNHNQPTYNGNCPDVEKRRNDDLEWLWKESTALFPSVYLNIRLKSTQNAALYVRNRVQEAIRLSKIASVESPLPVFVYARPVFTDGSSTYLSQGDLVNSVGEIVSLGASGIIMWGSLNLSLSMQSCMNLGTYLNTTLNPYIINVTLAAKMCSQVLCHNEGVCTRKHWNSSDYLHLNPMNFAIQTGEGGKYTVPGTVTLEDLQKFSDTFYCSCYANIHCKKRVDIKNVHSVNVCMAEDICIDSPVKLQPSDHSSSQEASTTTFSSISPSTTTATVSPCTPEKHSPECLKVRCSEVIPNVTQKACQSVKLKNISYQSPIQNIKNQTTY
Outline: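 The test extract in 10% DMSO is incubated with hyaluronidase 10 min at 37 °C, then with CaCl2 (12.5 mM solution) for 10 min. Sodium hyaluronate is added for 40 min at 37 °C. NaOH (0.9 M) and sodium borate (0.2 M) are added and heated 3 min at 100 °C. PDMAB (67 mM) is added for 10 min at 37 °C, and absorbance is read at 585 nm. Tannic acid is the reference; IC50 comes from dose-response curves, three independent experiments.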

[4] = biological target: collagenase from Clostridium histolyticum; test: Collagenase enzyme inhibitory assay; type: biochemical; settings: concentration range 15.63–1000 µg/mL
Outline: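 Clostridium histolyticum collagenase (0.1 mg/mL) is preincubated with the test extract in tricine buffer (50 mM tricine, 10 mM CaCl2, 400 mM NaCl, pH 7.5) for 20 min at 37 °C. FALGPA substrate (1 mM solution) is added, and absorbance is read at 335 nm after 15 min. EGCG is the positive control. IC50 is taken from dose-response curves of % inhibition, with three independent experiments.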

[5] = biological target: porcine pancreatic elastase (Sus scrofa, UniProt P00772); test: Elastase enzyme inhibitory assay; type: biochemical; settings: concentration range 15.63–1000 µg/mL
Outline: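 Porcine pancreatic elastase and the test extract in Tris-HCl (100 mM, pH 8.0) are incubated 5 min at 37 °C. The reaction is started with succinyl-Ala-Ala-Ala-p-nitroanilide (4.4 mM solution in Tris-HCl), and absorbance is read at 410 nm. EGCG is the positive control and distilled water the negative control. IC50 is taken from dose-response curves of % inhibition, with three independent experiments.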

Sequence of porcine pancreatic elastase (P00772 27-266): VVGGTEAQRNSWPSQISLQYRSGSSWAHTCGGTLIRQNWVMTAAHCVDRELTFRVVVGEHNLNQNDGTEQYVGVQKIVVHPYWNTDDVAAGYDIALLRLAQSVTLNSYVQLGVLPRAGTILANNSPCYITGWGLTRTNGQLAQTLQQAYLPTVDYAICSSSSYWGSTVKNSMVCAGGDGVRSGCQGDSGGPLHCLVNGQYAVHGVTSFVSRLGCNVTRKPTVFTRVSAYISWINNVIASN

DPPH (IC50) ([1]; mean ± S.D. of three measurements): 20.721 ± 0.138 µg/mL | DPPH radical scavenging IC50 ([1]; unit as printed in the results text): 20.72 ± 0.138 µg/mL
Molecule: Cc1cc(C(C)(C)C)c(O)c(C(C)(C)C)c1 [BHT, butylated hydroxytoluene]

Molecule: O=C1O[C@H]([C@@H](O)CO)C(O)=C1O [Ascorbic acid]
FRAP [2]: 4794.7 ± 5.507 µM FeSO4/g extract

Hyaluronidase inhibition IC50 [3]: 30.652 ± 0.626 µg/mL
Molecule: tannic acid

Collagenase inhibition IC50 [4]: 33.662 ± 0.302 µg/mL | Elastase inhibition IC50 [5]: 33.334 ± 0.299 µg/mL
Molecule: O=C(O[C@@H]1Cc2c(O)cc(O)cc2O[C@@H]1c1cc(O)c(O)c(O)c1)c1cc(O)c(O)c(O)c1 [EGCG, epigallocatechin gallate]

— PMC11170203 (Saudi Pharmaceutical Journal : SPJ, 2024)
